Measurements published in ChEMBL document CHEMBL2046280, “Discovery of the novel potent and selective FLT3 inhibitor 1-{5-[7-(3- morpholinopropoxy)quinazolin-4-ylthio]-[1,3,4]thiadiazol-2-yl}-3-p-tolylurea and its anti-acute myeloid leukemia (AML) activities in vitro and in vivo” (J Med Chem, 2012).
pIC50: −log10 of the molar value. Active and inactive are the calls of the source. No cut-off for these calls is given here.

Assays:
[1] = tested on: MV4-11; assay: Antitumor activity against human MV4-11 cells xenografted in NOD-SCID mouse assessed as tumor mitotic index at 20 mg/kg, ip administered qd for 21 days measured after 2 to 3 days of last dose by Ki67 staining-based immunohistochemical analysis; assay type: functional, organism-based; set-up: dose 20 mg/kg
How it was run: (§1)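 NOD-SCID mice bearing MV4-11 tumours received 20 mg/kg/d ip and were sacrificed at set times after dosing. Tumours were formalin-fixed and paraffin-embedded, and 4−8 μm sections were cut. Proliferation by Ki67 immunostaining, apoptosis by TUNEL staining, tissue by hematoxylin staining; light-microscope imaging.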

[2] = tested on: MV4-11; assay: Antitumor activity against human MV4-11 cells xenografted in NOD-SCID mouse assessed as tumor growth inhibition at 100 mg/kg, ip once daily for 21 days measured every 3 days relative to control; assay type: functional; conditions: MV4-11, ip, route intraperitoneal, read-out: GI
How it was run: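 Female NOD-SCID mice, 6−7 weeks old, received 100 μL of MV4-11 cells (1 × 10⁸/mL in serum-free medium) s.c. in the hind flank. At 300−500 mm³ tumours, mice were randomized (6 per group). Drug was dissolved in 25% (v/v) PEG400 plus 5% DMSO and given ip once daily at 5 mL/kg. Calipers every 3 days; volume = a × b²/2.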

[3] = tested on: DU-145; assay: Cytotoxicity against human DU145 cells after 72 hrs by MTT assay; conditions: DU-145, 72 h
[4] = biological target: Hepatocyte growth factor receptor (Homo sapiens, UniProt P08581); assay: Inhibition of human Met
Sequence of Hepatocyte growth factor receptor (P08581 whole entry): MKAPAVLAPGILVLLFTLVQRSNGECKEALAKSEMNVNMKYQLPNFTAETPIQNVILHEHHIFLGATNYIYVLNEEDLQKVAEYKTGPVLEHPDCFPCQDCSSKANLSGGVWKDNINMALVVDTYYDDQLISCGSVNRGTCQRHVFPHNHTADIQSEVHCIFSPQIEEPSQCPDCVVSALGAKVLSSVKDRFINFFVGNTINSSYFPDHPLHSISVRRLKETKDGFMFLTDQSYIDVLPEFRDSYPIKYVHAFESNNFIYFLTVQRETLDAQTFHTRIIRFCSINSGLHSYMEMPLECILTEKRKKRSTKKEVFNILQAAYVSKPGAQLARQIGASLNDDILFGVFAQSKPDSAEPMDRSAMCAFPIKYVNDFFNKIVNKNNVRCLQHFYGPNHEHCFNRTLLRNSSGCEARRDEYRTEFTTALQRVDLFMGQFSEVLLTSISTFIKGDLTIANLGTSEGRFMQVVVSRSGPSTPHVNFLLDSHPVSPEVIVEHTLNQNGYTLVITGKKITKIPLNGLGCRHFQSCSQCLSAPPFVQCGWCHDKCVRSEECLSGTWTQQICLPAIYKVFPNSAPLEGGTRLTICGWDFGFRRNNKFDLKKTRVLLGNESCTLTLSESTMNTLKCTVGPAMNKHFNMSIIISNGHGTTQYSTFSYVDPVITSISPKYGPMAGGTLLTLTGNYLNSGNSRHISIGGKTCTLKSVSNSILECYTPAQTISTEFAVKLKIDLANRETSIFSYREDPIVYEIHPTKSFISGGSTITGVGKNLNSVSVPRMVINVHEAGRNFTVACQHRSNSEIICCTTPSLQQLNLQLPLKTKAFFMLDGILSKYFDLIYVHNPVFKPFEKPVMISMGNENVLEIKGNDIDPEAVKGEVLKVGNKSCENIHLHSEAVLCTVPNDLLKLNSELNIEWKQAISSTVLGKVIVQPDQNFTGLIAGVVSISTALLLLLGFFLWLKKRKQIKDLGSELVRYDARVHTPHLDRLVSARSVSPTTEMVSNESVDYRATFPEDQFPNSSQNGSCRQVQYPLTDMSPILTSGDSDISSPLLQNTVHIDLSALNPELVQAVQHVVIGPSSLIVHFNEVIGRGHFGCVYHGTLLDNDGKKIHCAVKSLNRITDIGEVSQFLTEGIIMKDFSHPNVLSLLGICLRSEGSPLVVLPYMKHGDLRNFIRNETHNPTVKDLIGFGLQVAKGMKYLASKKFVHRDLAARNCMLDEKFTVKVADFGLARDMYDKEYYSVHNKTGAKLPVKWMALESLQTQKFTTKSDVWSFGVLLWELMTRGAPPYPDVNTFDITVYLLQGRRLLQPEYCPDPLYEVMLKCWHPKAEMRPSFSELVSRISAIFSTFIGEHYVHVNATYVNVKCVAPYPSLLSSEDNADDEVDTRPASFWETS

[5] = tested on: KARPAS-299; assay: Cytotoxicity against human KARPAS299 cells after 72 hrs by MTT assay; conditions: KARPAS-299, 72 h
[6] = tested on: A-431; assay: Cytotoxicity against human A431 cells after 72 hrs by MTT assay; conditions: A-431, 72 h
[7] = tested on: NCI-H2228; assay: Cytotoxicity against human NCI-H2228 cells after 72 hrs by MTT assay; conditions: NCI-H2228, 72 h
[8] = tested on: PC-9; assay: Cytotoxicity against human PC9 cells after 72 hrs by MTT assay; conditions: PC-9, 72 h
[9] = tested on: SK-OV-3; assay: Cytotoxicity against human SKOV3 cells after 72 hrs by MTT assay; conditions: SK-OV-3, 72 h
[10] = biological target: Mast/stem cell growth factor receptor Kit (Homo sapiens, UniProt P10721); assay: Inhibition of human c-kit
Sequence of Mast/stem cell growth factor receptor Kit (P10721 whole entry): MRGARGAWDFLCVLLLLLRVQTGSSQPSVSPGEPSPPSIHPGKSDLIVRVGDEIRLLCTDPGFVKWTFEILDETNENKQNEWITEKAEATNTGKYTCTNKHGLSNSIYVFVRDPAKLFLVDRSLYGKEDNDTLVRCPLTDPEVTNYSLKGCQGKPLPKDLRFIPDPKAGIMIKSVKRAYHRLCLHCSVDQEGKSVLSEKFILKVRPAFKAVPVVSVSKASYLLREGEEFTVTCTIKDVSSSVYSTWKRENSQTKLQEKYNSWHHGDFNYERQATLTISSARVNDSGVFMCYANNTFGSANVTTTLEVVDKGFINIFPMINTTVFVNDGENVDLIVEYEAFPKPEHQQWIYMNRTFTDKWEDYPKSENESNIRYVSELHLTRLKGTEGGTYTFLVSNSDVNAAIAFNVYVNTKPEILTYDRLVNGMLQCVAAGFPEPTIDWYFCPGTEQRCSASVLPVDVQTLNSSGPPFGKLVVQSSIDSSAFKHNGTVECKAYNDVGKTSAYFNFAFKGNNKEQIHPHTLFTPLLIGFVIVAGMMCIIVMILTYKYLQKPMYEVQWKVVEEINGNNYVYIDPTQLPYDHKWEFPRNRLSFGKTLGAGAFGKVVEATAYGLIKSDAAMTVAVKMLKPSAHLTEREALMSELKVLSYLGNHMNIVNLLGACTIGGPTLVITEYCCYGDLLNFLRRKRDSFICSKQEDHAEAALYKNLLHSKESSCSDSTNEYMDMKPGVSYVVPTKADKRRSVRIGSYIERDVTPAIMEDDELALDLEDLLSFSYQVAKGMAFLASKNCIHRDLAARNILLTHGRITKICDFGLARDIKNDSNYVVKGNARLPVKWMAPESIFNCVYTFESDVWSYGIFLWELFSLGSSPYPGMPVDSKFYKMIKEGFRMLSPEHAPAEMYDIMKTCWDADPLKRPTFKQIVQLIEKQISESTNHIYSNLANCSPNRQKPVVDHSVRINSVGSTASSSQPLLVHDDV

[11] = tested on: U-937; assay: Cytotoxicity against human U937 cells after 72 hrs by MTT assay; conditions: U-937, 72 h
[12] = biological target: Aurora kinase A (Homo sapiens, UniProt O14965); assay: Inhibition of human Aurora A
Sequence of Aurora kinase A (O14965 whole entry): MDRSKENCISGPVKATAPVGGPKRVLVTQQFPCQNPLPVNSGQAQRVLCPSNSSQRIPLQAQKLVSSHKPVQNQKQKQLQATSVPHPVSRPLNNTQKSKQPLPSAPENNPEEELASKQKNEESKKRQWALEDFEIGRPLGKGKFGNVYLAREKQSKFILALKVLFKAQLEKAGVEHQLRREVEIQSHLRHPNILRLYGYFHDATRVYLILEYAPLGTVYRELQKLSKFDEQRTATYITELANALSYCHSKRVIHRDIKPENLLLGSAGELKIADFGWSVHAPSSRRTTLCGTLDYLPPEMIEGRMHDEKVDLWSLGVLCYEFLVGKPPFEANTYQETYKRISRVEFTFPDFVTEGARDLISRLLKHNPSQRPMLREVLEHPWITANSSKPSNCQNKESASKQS

[13] = tested on: MDA-MB-231; assay: Cytotoxicity against human MDA-MB-231 cells after 72 hrs by MTT assay; conditions: MDA-MB-231, 72 h
[14] = Cytotoxicity against human SK cells after 72 hrs by MTT assay
[15] = tested on: K562; assay: Cytotoxicity against human K562 cells after 72 hrs by MTT assay; conditions: K562, 72 h
[16] = biological target: RAF proto-oncogene serine/threonine-protein kinase (Homo sapiens, UniProt P04049); assay: Inhibition of human c-Raf
Sequence of RAF proto-oncogene serine/threonine-protein kinase (P04049 whole entry): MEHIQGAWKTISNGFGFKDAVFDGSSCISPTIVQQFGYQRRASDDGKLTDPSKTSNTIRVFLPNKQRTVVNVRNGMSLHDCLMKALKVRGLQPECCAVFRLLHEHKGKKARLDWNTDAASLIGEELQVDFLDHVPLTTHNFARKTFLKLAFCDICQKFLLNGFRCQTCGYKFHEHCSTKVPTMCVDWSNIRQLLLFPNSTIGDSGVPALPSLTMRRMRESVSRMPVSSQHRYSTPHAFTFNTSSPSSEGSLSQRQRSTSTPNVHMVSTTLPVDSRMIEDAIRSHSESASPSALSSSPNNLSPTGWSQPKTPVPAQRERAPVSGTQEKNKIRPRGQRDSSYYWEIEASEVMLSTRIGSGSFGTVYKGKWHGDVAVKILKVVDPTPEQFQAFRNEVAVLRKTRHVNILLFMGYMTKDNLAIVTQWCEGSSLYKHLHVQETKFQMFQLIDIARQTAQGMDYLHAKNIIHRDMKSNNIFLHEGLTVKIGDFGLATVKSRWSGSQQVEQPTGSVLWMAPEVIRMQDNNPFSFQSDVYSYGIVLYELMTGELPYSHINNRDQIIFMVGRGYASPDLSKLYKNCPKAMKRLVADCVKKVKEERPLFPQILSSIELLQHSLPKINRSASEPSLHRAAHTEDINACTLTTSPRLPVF

[17] = biological target: Vascular endothelial growth factor receptor 1 (Homo sapiens, UniProt P17948); assay: Inhibition of human FLT1
[18] = tested on: MV4-11; assay: Antitumor activity against human MV4-11 cells xenografted in NOD-SCID mouse assessed as increase in apoptotic cells at 20 mg/kg, ip administered qd for 21 days measured after 2 to 3 days of last dose by TUNEL analysis; assay type: functional, organism-based; set-up: dose 20 mg/kg; conditions: TDE = time-dependent effect; how it was run: as §1
[19] = biological target: Platelet-derived growth factor receptor beta (Homo sapiens, UniProt P09619); assay: Inhibition of human PDGFRbeta
Sequence of Platelet-derived growth factor receptor beta (P09619 whole entry): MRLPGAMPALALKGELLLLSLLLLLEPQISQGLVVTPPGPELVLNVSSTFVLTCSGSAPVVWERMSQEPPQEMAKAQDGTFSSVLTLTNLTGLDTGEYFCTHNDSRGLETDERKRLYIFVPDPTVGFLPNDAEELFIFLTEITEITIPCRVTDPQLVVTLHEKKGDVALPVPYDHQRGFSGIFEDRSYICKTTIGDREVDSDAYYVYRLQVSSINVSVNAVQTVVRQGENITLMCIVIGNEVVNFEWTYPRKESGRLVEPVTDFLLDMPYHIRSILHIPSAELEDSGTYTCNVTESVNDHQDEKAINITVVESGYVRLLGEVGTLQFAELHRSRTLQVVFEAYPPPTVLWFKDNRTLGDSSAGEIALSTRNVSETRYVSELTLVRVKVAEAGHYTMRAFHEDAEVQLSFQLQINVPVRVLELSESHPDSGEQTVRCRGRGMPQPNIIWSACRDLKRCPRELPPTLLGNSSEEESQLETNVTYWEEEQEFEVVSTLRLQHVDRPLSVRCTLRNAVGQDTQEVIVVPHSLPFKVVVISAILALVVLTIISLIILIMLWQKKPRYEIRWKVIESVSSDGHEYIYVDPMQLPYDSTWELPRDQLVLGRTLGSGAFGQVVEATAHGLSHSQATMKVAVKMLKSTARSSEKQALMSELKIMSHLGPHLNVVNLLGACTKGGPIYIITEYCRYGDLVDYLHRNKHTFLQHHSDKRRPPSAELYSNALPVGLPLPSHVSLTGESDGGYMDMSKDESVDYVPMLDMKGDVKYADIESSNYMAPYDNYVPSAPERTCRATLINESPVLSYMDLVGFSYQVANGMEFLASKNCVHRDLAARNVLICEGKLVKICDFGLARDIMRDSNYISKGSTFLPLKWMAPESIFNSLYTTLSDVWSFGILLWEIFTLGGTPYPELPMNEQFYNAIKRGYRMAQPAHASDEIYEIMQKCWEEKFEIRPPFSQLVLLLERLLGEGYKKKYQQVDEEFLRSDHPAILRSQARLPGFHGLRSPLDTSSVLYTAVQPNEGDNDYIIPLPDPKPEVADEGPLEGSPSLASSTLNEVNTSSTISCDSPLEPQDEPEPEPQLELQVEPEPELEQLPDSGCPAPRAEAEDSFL

[20] = tested on: LoVo; assay: Cytotoxicity against human LoVo cells after 72 hrs by MTT assay
[21] = biological target: Vascular endothelial growth factor receptor 2 (Homo sapiens, UniProt P35968); assay: Inhibition of human KDR
[22] = tested on: MV4-11; assay: Cytotoxicity against FLT3-dependent human MV4-11 cells after 72 hrs by MTT assay; assay type: functional, cell-based; conditions: MV4-11, 72 h
How it was run: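 Leukemia cells at 1−4 × 10⁴ per well were exposed to increasing inhibitor concentrations for 72 h at 37 °C. MTT was then added for 2−4 h, and cells were lysed with 20% acidified SDS. OD read at 570 nm. Viability relative to 0.1% DMSO controls; triplicate. MV4-11 grown in IMDM, others in RPMI 1640 or DMEM with 10% FBS.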

[23] = tested on: HeLa; assay: Cytotoxicity against human HeLa cells after 72 hrs by MTT assay
[24] = Cmax in Sprague-Dawley rat at 40 mg/kg, ip; assay type: ADME, organism-based; set-up: dose 40 mg/kg, route intraperitoneal; conditions: in vivo
How it was run: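 Male Sprague−Dawley rats (200−250 g), n = 3, fasted overnight, with a femoral-vein catheter for blood sampling. Single 40 mg/kg ip dose; plasma drug levels measured by LC-MS/MS.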

[25] = biological target: T1, Receptor-type tyrosine-protein kinase FLT3 (Homo sapiens, UniProt P36888); assay: Inhibition of human FLT3
T1 sequence (P36888 whole entry): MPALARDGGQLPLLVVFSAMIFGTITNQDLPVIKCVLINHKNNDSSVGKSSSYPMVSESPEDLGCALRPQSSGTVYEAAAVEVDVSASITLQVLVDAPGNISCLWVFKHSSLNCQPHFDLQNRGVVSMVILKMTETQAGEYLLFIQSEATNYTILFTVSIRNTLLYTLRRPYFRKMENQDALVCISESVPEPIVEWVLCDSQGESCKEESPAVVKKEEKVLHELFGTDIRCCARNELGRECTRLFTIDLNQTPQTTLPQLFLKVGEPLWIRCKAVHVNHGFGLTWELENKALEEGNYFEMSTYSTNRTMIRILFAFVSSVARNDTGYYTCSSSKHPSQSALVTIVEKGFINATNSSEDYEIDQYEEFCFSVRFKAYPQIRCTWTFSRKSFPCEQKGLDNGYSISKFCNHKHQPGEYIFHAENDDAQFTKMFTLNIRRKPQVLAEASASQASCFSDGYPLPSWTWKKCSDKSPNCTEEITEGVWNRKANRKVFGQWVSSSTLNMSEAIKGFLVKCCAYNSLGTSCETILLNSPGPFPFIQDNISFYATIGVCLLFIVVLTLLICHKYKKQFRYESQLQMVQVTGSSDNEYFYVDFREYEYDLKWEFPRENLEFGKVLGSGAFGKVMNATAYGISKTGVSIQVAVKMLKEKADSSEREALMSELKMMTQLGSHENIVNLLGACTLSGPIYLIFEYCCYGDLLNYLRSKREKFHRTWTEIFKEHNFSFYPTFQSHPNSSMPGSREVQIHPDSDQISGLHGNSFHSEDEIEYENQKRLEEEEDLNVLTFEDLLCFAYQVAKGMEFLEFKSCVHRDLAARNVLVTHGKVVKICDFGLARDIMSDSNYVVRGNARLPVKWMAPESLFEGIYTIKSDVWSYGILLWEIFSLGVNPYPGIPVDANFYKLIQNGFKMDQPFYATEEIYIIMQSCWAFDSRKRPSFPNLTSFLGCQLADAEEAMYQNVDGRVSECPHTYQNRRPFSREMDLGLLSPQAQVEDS
How it was run: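 Human FLT3 kinase assayed across a dose−response series at 200 μM ATP.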

pIC50 [4]: < 5.00 | pIC50 [10]: 5.17 | pIC50 [12]: 5.82 | pIC50 [16]: < 5.00 | pIC50 [17]: < 6.00 | pIC50 [19]: < 5.00 | pIC50 [21]: < 5.00 | Cmax [24]: 5310 ng/mL | pIC50 [25]: 8.00
Compound: Cc1ccc(NC(=O)Nc2nnc(Sc3ncnc4cc(OCCCN5CCOCC5)ccc34)s2)cc1
Activity [1]: Active | inhibition in vivo at 100 mg/kg [2]: 115% | pIC50 [3]: 4.73 | pIC50 [5]: < 4.70 | pIC50 [6]: 5.05 | pIC50 [7]: < 4.70 | pIC50 [8]: 5.43 | pIC50 [9]: < 4.70 | pIC50 [11]: < 5.00 | pIC50 [13]: < 4.70 | pIC50 [14]: < 4.70 | pIC50 [15]: 4.90 | Activity [18]: tde | pIC50 [20]: < 4.70 | pIC50 [22]: 8.22 | pIC50 [23]: < 4.70
